Assay results reported in ChEMBL document CHEMBL3244233, “Synthesis and biological activities of some N6- and N9-carbamoyladenines and related ribonucleosides” (1977).
Active and inactive are the calls of the source. No cut-off for these calls is given here.

Experiments:
Assay type in all cases: functional
[1] = Growth inhibition of human Nc37 cells assessed as viable cells at 10^-4 M after 72 hrs relative to control; settings: NC-37, 72 h, read-out: Activity
How it was run: (§1)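 Nc 37 cells come from a normal human buffy coat, RPMI 6410 from the buffy coat of a myeloblastic leukemia patient, and L1210 is mouse leukemia. Cells were grown in RPMI 1640 with 10% fetal calf serum and exposed to compound at 10^-4 M in medium containing 0.5% Me2SO for 72 h. Viable cell number is expressed as percent of 0.5% Me2SO controls and scored as ++ 30-60%, + 60-80%, ± 80-90%, NA 90-110%.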

[2] = Growth inhibition of human RPMI6410 cells assessed as viable cells at 10^-4 M after 72 hrs relative to control; settings: RPMI 6410, 72 h, read-out: Activity; how it was run: as §1
L1210 [3] = assay: Growth inhibition of mouse L1210 cells assessed as viable cells at 10^-4 M after 72 hrs relative to control; settings: L1210, 72 h, read-out: Activity; how it was run: as §1
L1210 [4] = assay: Growth inhibition of mouse L1210 cells at 10^-4 M after 72 hrs relative to control; settings: L1210, 72 h, read-out: GI; how it was run: as §1
[5] = Growth inhibition of human Nc37 cells assessed as viable cells at 10^-5 M after 72 hrs relative to control; settings: NC-37, 72 h, read-out: Activity
[6] = Growth inhibition of human RPMI6410 cells assessed as viable cells at 10^-5 M after 72 hrs relative to control; settings: RPMI 6410, 72 h, read-out: Activity
L1210 [7] = assay: Growth inhibition of mouse L1210 cells assessed as viable cells at 10^-5 M after 72 hrs relative to control; settings: L1210, 72 h, read-out: Activity
L1210 [8] = assay: Antitumor activity against mouse L1210 cells allografted in mouse assessed as increase in life span of host

| SMILES | viability at 100 µM [1] | viability at 100 µM [2] | viability at 100 µM (L1210 [3]) | inhibition of growth at 100 µM (L1210 [4]) | viability at 10 µM [5] | viability at 10 µM [6] | viability at 10 µM (L1210 [7]) | Activity (L1210 [8]) |
| --- | --- | --- | --- | --- | --- | --- | --- | --- |
| CCCCNC(=O)n1cnc2c(N)ncnc21 | 30% | 30% | > 30% | ≥ 70% | – | – | – | – |
| CCCCNC(=O)Nc1ncnc2c1ncn2C(=O)NCCCC | 90% | 60% | 30% | – | – | – | – | – |
| CCOC(=O)n1cnc2c(NC)ncnc21 | 30% | 30% | 90% | – | – | – | – | – |
| CCCCNC(=S)Nc1ncnc2[nH]cnc12 | 30% | 60% | 30% | – | – | – | – | – |
| CNC(=S)Nc1ncnc2[nH]cnc12 | 60% | 60% | 60% | – | – | – | – | – |
| CNC(=S)n1cnc2c(N)ncnc21 | – | – | – | ≥ 70% | 30% | 30% | > 30% | inactive |
| CC(C)(C)NC(=O)n1cnc2c(N)ncnc21 | 60% | 60% | > 30% | ≥ 70% | – | – | – | – |
| C=CCNC(=O)Nc1ncnc2[nH]cnc12 | 60% | 60% | 60% | – | – | – | – | – |
| O=C(Nc1cccc2ccccc12)Nc1ncnc2c1ncn2C(=O)Nc1cccc2ccccc12 | 30% | 30% | > 30% | – | – | – | – | inactive |
| O=C(Nc1ccccc1)Nc1ncnc2c1ncn2C(=O)Nc1ccccc1 | 60% | 80% | 30% | – | – | – | – | – |
| Nc1ncnc2c1ncn2C(=O)N[C@@H](Cc1ccccc1)C(=O)O | 30% | 80% | > 30% | ≥ 70% | – | – | – | – |
| O=C(Nc1ccc(F)cc1)Nc1ncnc2[nH]cnc12 | 90% | 90% | 30% | – | – | – | – | – |
| Nc1ncnc2c1ncn2C(=O)Nc1ccccc1F | 90% | 60% | 60% | – | – | – | – | – |
| CN(C(=O)Nc1ccccc1Cl)c1ncnc2c1ncn2C(=O)Nc1ccccc1Cl | 90% | 60% | 30% | – | – | – | – | – |
| CNC(=O)Nc1ncnc2c1ncn2C(=O)Nc1ccccc1 | 90% | 90% | 30% | – | – | – | – | – |
| O=C(Nc1ccccc1)Nc1ncnc2[nH]cnc12 | 60% | 80% | 60% | – | – | – | – | – |
| Nc1ncnc2c1ncn2C(=O)NCC(=O)OCc1ccccc1 | 60% | 80% | > 30% | ≥ 70% | – | – | – | – |
| Nc1ncnc2c1ncn2C(=O)NC(Cc1ccccc1)C(=O)OCc1ccccc1 (centres undefined) | 60% | 90% | 30% | – | – | – | – | – |
| O=C(NCCc1ccccc1Cl)Nc1ncnc2[nH]cnc12 | 30% | 60% | 60% | – | – | – | – | – |
| Nc1ncnc2c1ncn2C(=O)Nc1ccccc1 | 90% | 60% | 30% | – | – | – | – | – |
| CC(C)(C)CNC(=O)Nc1ncnc2c1ncn2[C@@H]1O[C@H](CO)[C@@H](O)[C@H]1O | 90% | 90% | 80% | – | – | – | – | – |
| CCCCCCCC(=O)n1cnc2c(N)ncnc21 | 60% | 60% | 30% | – | – | – | – | – |
| O=C(NCCc1ccccc1Cl)Nc1ncnc2c1ncn2[C@@H]1O[C@H](CO)[C@@H](O)[C@H]1O | 60% | – | – | – | – | – | – | – |
| CC(=O)n1cnc2c(N)ncnc21 | 90% | 90% | 30% | – | – | – | – | – |
| CCOC(=O)CNC(=O)N(C)c1ncnc2c1ncn2C(=O)NCC(=O)OCC | 90% | 90% | 60% | – | – | – | – | – |
| CNC(=O)n1cnc2c(N)ncnc21 | 30% | 30% | 30% | ≥ 70% | 60% | 60% | – | inactive |
| O=C(Nc1ccc(Cl)cc1)Nc1ncnc2c1ncn2[C@@H]1O[C@H](CO)[C@@H](O)[C@H]1O | 30% | 30% | > 30% | – | – | – | – | inactive |

| SMILES | viability at 100 µM [1] | viability at 100 µM [2] | viability at 100 µM (L1210 [3]) | inhibition of growth at 100 µM (L1210 [4]) | viability at 10 µM [5] | viability at 10 µM [6] | viability at 10 µM (L1210 [7]) | Activity (L1210 [8]) |
| --- | --- | --- | --- | --- | --- | --- | --- | --- |
| CCCC(=O)n1cnc2c(N)ncnc21 | 90% | 60% | 60% | – | – | – | – | – |
| Cc1ccccc1NC(=O)Nc1ncnc2c1ncn2C(=O)Nc1ccccc1C | 60% | 90% | 60% | – | – | – | – | – |
| CC(OCc1ccccc1)C(NC(=O)n1cnc2c(N)ncnc21)C(=O)OCc1ccccc1 (centres undefined) | 60% | 60% | > 30% | ≥ 70% | – | – | – | – |
| O=C(Nc1ccccc1F)Nc1ncnc2c1ncn2[C@@H]1O[C@H](CO)[C@@H](O)[C@H]1O | 60% | 30% | 30% | – | – | – | – | – |
| CC(=O)OC[C@H]1O[C@@H](n2cnc3c(NC(=O)Nc4ccc(Cl)cc4)ncnc32)[C@H](OC(C)=O)[C@@H]1OC(C)=O | 30% | 30% | > 30% | – | – | – | – | – |
| O=C(Nc1ccc(Br)cc1)Nc1ncnc2c1ncn2C(=O)Nc1ccc(Br)cc1 | 60% | – | – | – | – | – | – | – |
| CCCCNC(=O)Nc1ncnc2[nH]cnc12 | 60% | 60% | 30% | – | – | – | – | – |
| CC(C)(C)NC(=O)Nc1ncnc2[nH]cnc12 | 60% | 60% | 60% | – | – | – | – | – |
| CCOC(=O)CNC(=O)n1cnc2c(N)ncnc21 | 60% | 60% | 30% | – | – | – | – | – |
| CNC(=O)N(C)c1ncnc2c1ncn2C(=O)NC | 30% | 60% | 30% | – | – | – | – | – |
| CC(C)C(NC(=O)n1cnc2c(N)ncnc21)C(=O)OCc1ccccc1 (centres undefined) | 60% | 30% | 30% | – | – | – | – | – |
| CC(C)(C)NC(=O)n1cnc2c(NC(=O)Nc3ccccc3F)ncnc21 | 60% | 60% | > 30% | – | – | – | – | – |
| O=C(O)CNC(=O)CNC(=O)Nc1ncnc2[nH]cnc12 | 90% | 90% | 90% | – | – | – | – | – |
| CN(C(=O)Nc1ccccc1)c1ncnc2c1ncn2C(=O)Nc1ccccc1 | 90% | 60% | 30% | – | – | – | – | – |
| CNC(=O)n1cnc2c(NC)ncnc21 | 30% | 60% | 90% | – | – | – | – | – |
| CNC(=O)Nc1ncnc2c1ncn2C(=O)NC | 90% | 80% | 80% | – | – | – | – | – |
| COc1ccc(NC(=O)Nc2ncnc3c2ncn3C(=O)Nc2ccc(OC)cc2)cc1 | 90% | 90% | 30% | – | – | – | – | – |
| CCCCNC(=S)n1cnc2c(N)ncnc21 | 60% | 60% | 60% | – | – | – | – | – |
| Cc1ccc(NC(=O)Nc2[nH]cnc3ncnc2-3)cc1 | 90% | 60% | > 30% | – | – | – | – | – |
| CNc1ncnc2c1ncn2C(=O)NC(C)(C)C | 60% | 60% | 60% | – | – | – | – | – |
| COc1ccc(NC(=O)Nc2ncnc3c2ncn3C(=O)NC(C)(C)C)cc1 | 90% | 80% | 80% | – | – | – | – | – |
| Nc1ncnc2c1ncn2C(=O)NC1CCCCC1 | 30% | 30% | > 30% | ≥ 70% | – | – | – | – |
| O=C(Nc1ccccc1C(F)(F)F)Nc1ncnc2[nH]cnc12 | 30% | 90% | – | – | – | – | – | – |
| O=C(Nc1ncnc2[nH]cnc12)NC1CCCCC1 | 60% | 60% | 60% | – | – | – | – | – |
| C=CCNC(=O)n1cnc2c(N)ncnc21 | 30% | 60% | > 30% | ≥ 70% | – | – | – | – |
| CC(=O)OC[C@H]1O[C@@H](n2cnc3c(NC(=O)Nc4ccccc4Cl)ncnc32)[C@H](OC(C)=O)[C@@H]1OC(C)=O | 30% | 30% | > 30% | – | – | – | – | – |
